Measurements as given in ChEMBL document CHEMBL1152501, “Mannosylated saponins based on oleanolic and glycyrrhizic acids. Towards synthetic colloidal antigen delivery systems” (2009).

Tests used:
[1] = Immunostimulatory activity in C57BL/6 mouse BMDC assessed as increase in mean fluorescence intensity of MHC class2 expression at 10 ug relative to untreated control; assay type: functional
Outline: (§1)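 Bone marrow stem cells from C57Bl/6 J mice grown 6 days in IMDM with 5% FBS, penicillin/streptomycin, glutamax, 2-mercaptoethanol and 20 ng/ml GM-CSF, 37 °C, 5% CO2. Seeded at 5 × 10^5 cells/mL and pulsed with formulations holding 10 µg saponin (cholesterol/phosphatidylcholine film hydration); LPS 10 µg/mL positive control. After 48 h, flow cytometry gated on propidium iodide-negative CD11c+ cells. MFI divided by medium-only MFI. Run 1–3 times.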

[2] = Immunostimulatory activity in C57BL/6 mouse BMDC assessed as increase in mean fluorescence intensity of CD86 expression at 10 ug relative to untreated control; assay type: functional; outline: as §1

Structure (SMILES) | fold change (FC) [1] | fold change (FC) [2]
CC1(C)CC[C@]2(C(=O)O[C@H]3O[C@H](CO)[C@@H](O)[C@H](O)[C@@H]3O[C@H]3O[C@H](CO)[C@@H](O)[C@H](O)[C@@H]3O[C@H]3O[C@H](CO)[C@@H](O)[C@H](O)[C@@H]3O)CC[C@]3(C)C(=CC[C@@H]4[C@@]5(C)CC[C@H](O[C@H]6O[C@H](CO)[C@@H](O)[C@H](O)[C@@H]6O[C@H]6O[C@H](CO)[C@@H](O)[C@H](O)[C@@H]6O[C@H]6O[C@H](CO)[C@@H](O)[C@H](O)[C@@H]6O)C(C)(C)[C@@H]5CC[C@]43C)[C@@H]2C1 | 1 | 0.9
COC(=O)[C@H]1O[C@@H](O[C@H]2[C@H](O[C@H]3CC[C@]4(C)[C@H]5C(=O)C=C6[C@@H]7C[C@@](C)(C(=O)O)CC[C@]7(C)CC[C@@]6(C)[C@]5(C)CC[C@H]4C3(C)C)O[C@H](C(=O)O)[C@@H](O)[C@@H]2O)[C@H](O)[C@@H](O)[C@@H]1O | 1.4 | 0.9
COC(=O)[C@H]1O[C@@H](O[C@H]2[C@H](O[C@H]3CC[C@]4(C)[C@H]5C(=O)C=C6[C@@H]7C[C@@](C)(C(=O)O[C@@H]8O[C@H](CO)[C@@H](O)[C@H](O)[C@H]8O)CC[C@]7(C)CC[C@@]6(C)[C@]5(C)CC[C@H]4C3(C)C)O[C@H](C(=O)O)[C@@H](O)[C@@H]2O)[C@H](O)[C@@H](O)[C@@H]1O | 1.1 | 1
COC(=O)[C@H]1O[C@@H](O[C@H]2CC[C@]3(C)[C@H]4C(=O)C=C5[C@@H]6C[C@@](C)(C(=O)O[C@@H]7O[C@H](CO)[C@@H](O)[C@H](O)[C@H]7O)CC[C@]6(C)CC[C@@]5(C)[C@]4(C)CC[C@H]3C2(C)C)[C@H](O[C@@H]2O[C@H](C(=O)O)[C@@H](O)[C@H](O)[C@H]2O)[C@@H](O)[C@@H]1O | 1.3 | 1.3
COC(=O)[C@H]1O[C@@H](O[C@H]2CC[C@]3(C)[C@H]4C(=O)C=C5[C@@H]6C[C@@](C)(C(=O)O)CC[C@]6(C)CC[C@@]5(C)[C@]4(C)CC[C@H]3C2(C)C)[C@H](O[C@@H]2O[C@H](C(=O)O)[C@@H](O)[C@H](O)[C@H]2O)[C@@H](O)[C@@H]1O | 1.5 | 0.9
COC(=O)[C@H]1O[C@@H](O[C@H]2[C@H](O[C@H]3CC[C@]4(C)[C@H]5C(=O)C=C6[C@@H]7C[C@@](C)(C(=O)O)CC[C@]7(C)CC[C@@]6(C)[C@]5(C)CC[C@H]4C3(C)C)O[C@H](C(=O)OC)[C@@H](O)[C@@H]2O)[C@H](O)[C@@H](O)[C@@H]1O | 1.1 | 0.9
CC1(C)CC[C@]2(C(=O)O[C@H]3O[C@H](CO[C@H]4O[C@H](CO)[C@@H](O)[C@H](O)[C@@H]4O)[C@@H](O)[C@H](O[C@H]4O[C@H](CO)[C@@H](O)[C@H](O)[C@@H]4O)[C@@H]3O)CC[C@]3(C)C(=CC[C@@H]4[C@@]5(C)CC[C@H](O[C@H]6O[C@H](CO[C@H]7O[C@H](CO)[C@@H](O)[C@H](O)[C@@H]7O)[C@@H](O)[C@H](O[C@H]7O[C@H](CO)[C@@H](O)[C@H](O)[C@@H]7O)[C@@H]6O)C(C)(C)[C@@H]5CC[C@]43C)[C@@H]2C1 | 1.3 | 2
CC1(C)CC[C@]2(C(=O)O)CC[C@]3(C)C(=CC[C@@H]4[C@@]5(C)CC[C@H](O[C@H]6O[C@H](CO)[C@@H](O)[C@H](O)[C@@H]6O[C@H]6O[C@H](CO)[C@@H](O)[C@H](O)[C@@H]6O[C@H]6O[C@H](CO)[C@@H](O)[C@H](O)[C@@H]6O)C(C)(C)[C@@H]5CC[C@]43C)[C@@H]2C1 | 1.1 | 0.8
CC1(C)CC[C@]2(C(=O)O)CC[C@]3(C)C(=CC[C@@H]4[C@@]5(C)CC[C@H](O[C@H]6O[C@H](CO)[C@@H](O)[C@H](O)[C@@H]6O[C@H]6O[C@H](CO)[C@@H](O)[C@H](O)[C@@H]6O)C(C)(C)[C@@H]5CC[C@]43C)[C@@H]2C1 | 1.6 | 1.2
